Experimental data: ChEMBL document CHEMBL4376841, “Discovery of a Synergistic Inhibitor of cAMP-Response Element Binding Protein (CREB)-Mediated Gene Transcription with 666-15” (J Med Chem, 2019)
Calls of active or inactive are those of the source. The calls are words filed in the database; no cut-off is given here.

Key:
Homo sapiens [1] = species: Homo sapiens; experiment: (§1) Synergistic potentiation of 2-(3-(2-Aminoethoxy)-2-naphthamido)-5-chlorophenyl 3-(3- Aminopropoxy)-2-naphthoate Dihydrochloride-induced inhibition of CREB (unknown origin) expressed in HEK293T cells assessed as inhibition of forskolin-induced CREB transcription activity at 5 to 10 uM incubated for 30 mins by luciferase reporter gene assay; format: cell-based
In short: (§2)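 HEK293T cells were transfected for 3 h with pCRE-RLuc (Renilla luciferase driven by three tandem CRE copies), then replated and left to attach overnight. Compounds, alone or combined, were added 30 min before Fsk (10 μM), followed by 5 h at 37 °C. Renilla luciferase was normalised to well protein (RLU/μg). IC50 came from nonlinear regression; at least two independent experiments in triplicate.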

[2] = Drug level in pH 7.4 PBS treated with 2-(3-(2-Aminoethoxy)-2-naphthamido)-5-chlorophenyl 3-(3- Aminopropoxy)-2-naphthoate Dihydrochloride assessed as compound formation by NMR analysis; format: physicochemical; conditions: buffer
[3] = Inhibition of CREB (unknown origin) expressed in HEK293T cells assessed as inhibition of forskolin-induced CREB transcription activity incubated for 30 mins by luciferase reporter gene assay; format: cell-based; conditions: Homo sapiens, HEK-293T, 0.5 h; in short: as §2
Homo sapiens [4] = species: Homo sapiens; experiment: as §1, with “activity by measuring combination index” for “activity”, “assay based Chou-Talalay method” for “assay”; format: cell-based
In short: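 CRE-driven Renilla luciferase reporter in transfected HEK293T cells. Combinations were added 30 min before Fsk (10 μM) for 5 h. Activity was normalised to protein. Combination indexes were calculated by the Chou-Talalay method: CI > 1.0 antagonism, CI = 1.0 additive, CI < 1.0 synergy.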

[5] = Inhibition of Kix-Kid interaction (unknown origin) by biochemical split Renilla luciferase complementation assay; design: species or system Homo sapiens
Homo sapiens [6] = species: Homo sapiens; experiment: Synergistic potentiation of 50 nM 2-(3-(2-Aminoethoxy)-2-naphthamido)-5-chlorophenyl 3-(3- Aminopropoxy)-2-naphthoate Dihydrochloride-induced inhibition of CREB in HEK293T cells assessed as inhibition of Fsk-induced NR4A2 gene expression at 5 uM pre-incubated for 1 hr before Fsk stimulation for 45 mins by qRT-PCR analysis; format: cell-based
In short: (§3)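 HEK293T cells in DMEM/10% FBS were pretreated with compounds, singly or in combination, for 1 h, then stimulated with Fsk (10 μM) for 45 min. Total RNA was isolated and NR4A2 transcript measured by qRT-PCR using the ΔΔCt method, with HPRT as reference. SEM of two independent experiments in triplicate; Student t-test.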

MDA-MB-231 [7] = experiment: Synergistic potentiation of 2-(3-(2-Aminoethoxy)-2-naphthamido)-5-chlorophenyl 3-(3- Aminopropoxy)-2-naphthoate Dihydrochloride-induced growth inhibition of human MDA-MB-231 cells incubated for 72 hrs by MTT assay; format: functional
In short: (§4)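 MDA-MB-231 cells were seeded at 1000/well, attached overnight, then given compounds (alone or combined) for 72 h at 37 °C. MTT (0.5 mg/mL) was added for 3 h, formazan dissolved in DMSO, and A570 read. Growth % = 100×(A_treated − A_initial)/(A_control − A_initial), with time-0 baseline.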

MDA-MB-231 [8] = experiment: Growth inhibition of human MDA-MB-231 cells at 0.5 to 1 uM incubated for 72 hrs by MTT assay; format: functional, cell-based; in short: as §4
Homo sapiens [9] = species: Homo sapiens; experiment: Inhibition of CREB in HEK293T cells assessed as inhibition of Fsk-induced NR4A2 gene expression at 5 uM pre-incubated for 1 hr before Fsk stimulation for 45 mins by qRT-PCR analysis; format: cell-based; in short: as §3
[10] = Solubility in ddIH2O; format: physicochemical; conditions: ddIH2O (double-deionized water)
[11] = Drug metabolism in pH 7.4 PBS assessed as 3,4-Dihydronaphtho[2,3-f][1,4]oxazepin-5(2H)-one formation by NMR analysis
[12] = Drug metabolism in pH 7.4 PBS assessed as 3-(3-aminopropoxy)-N-(4-chloro-2-hydroxy-phenyl)naphthalene-2-carboxamide formation by NMR analysis
[13] = Drug metabolism in pH 7.4 PBS assessed as tert-butyl 3-(3-(2-(tert-butoxycarbonyloxy)-4-chlorophenylcarbamoyl)naphthalen-2-yloxy)propylcarbamate formation by NMR analysis

| Compound | Drug uptake [2] | IC50 [3] | solubility [10] | Activity (Homo sapiens [1]) | also measured |
| --- | --- | --- | --- | --- | --- |
| O=C1NCCOc2cc3ccccc3cc21 | Active | > 50 µM |  | inactive |  |
| CC(C)(C)OC(=O)NCCCOc1cc2ccccc2cc1C(=O)Nc1ccc(Cl)cc1OC(=O)C(C)(C)C | Active |  |  |  |  |

Now from value to compound, other results behind:

| Drug uptake [2] | IC50 [3] | solubility [10] | Compound | Activity (Homo sapiens [1]) | also measured |
| --- | --- | --- | --- | --- | --- |
| Active | 26.3 µM |  | NCCCOc1cc2ccccc2cc1C(=O)Nc1ccc(Cl)cc1O | Active | CI (Homo sapiens [4]): < 1; IC50 [5]: > 50 µM; Activity (Homo sapiens [6]): Active; CI (MDA-MB-231 [7]): <1; growth inhibition (GI) (MDA-MB-231 [8]): inactive; inhibition (Homo sapiens [9]): inactive |
|  | 0.25 µM | > 100 mg/mL | Cl.Cl.NCCCOc1cc2ccccc2cc1C(=O)Oc1cc(Cl)ccc1NC(=O)c1cc2ccccc2cc1OCCN |  | Drug metabolism [11]: 29%; Drug metabolism [12]: Metabolite detected; Drug metabolism [13]: 47% |
|  |  | < 0.5 mg/mL | Cl.NCCCOc1cc2ccccc2cc1C(=O)NCCOc1cc2ccccc2cc1C(=O)Nc1ccc(Cl)cc1O |  |  |
